In brackets after ≈: the same amount, converted by molar mass. Activity calls are given as the source filed them. The rule behind the calls is not given here.
Columns and labels:
[1] = system: Mycobacterium tuberculosis; test: Antimycobacterial activity against Mycobacterium tuberculosis 08-0782 by resazurin microtiter assay; type: functional
Outline: (§1)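 Isolates taken from fresh Löwenstein-Jensen subcultures grown at 37°C for at most 4 weeks. Drug stocks 1 mg/ml in 0.1 N NaOH, filter sterilized, stored at −20°C less than 2 months. MIC read by resazurin microtiter assay following a previously described protocol.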

[2] = system: Mycobacterium tuberculosis; test: Antimycobacterial activity against Mycobacterium tuberculosis 08-0781 assessed as microbial susceptibility by agar proportion method; type: functional, organism-based
Outline: (§2)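 Clinical isolates freshly subcultured on Löwenstein-Jensen medium, held at 37°C no longer than 4 weeks. Fluoroquinolone stocks 1 mg/ml in 0.1 N NaOH, filter sterilized, kept at −20°C under 2 months. Standard proportion method on 7H11 agar; breakpoints 2 mg/liter ofloxacin, 0.5 mg/liter moxifloxacin and gatifloxacin; scored susceptible or resistant.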

[3] = system: Mycobacterium tuberculosis; test: Antimycobacterial activity against Mycobacterium tuberculosis 08-0764 by resazurin microtiter assay; type: functional; outline: as §1
[4] = system: Mycobacterium tuberculosis; test: Antimycobacterial activity against Mycobacterium tuberculosis 08-0774 by resazurin microtiter assay; type: functional; outline: as §1
[5] = system: Mycobacterium tuberculosis; test: Antimycobacterial activity against Mycobacterium tuberculosis 08-0774 assessed as microbial susceptibility by agar proportion method; type: functional, organism-based; outline: as §2
[6] = system: Mycobacterium tuberculosis; test: Antimycobacterial activity against Mycobacterium tuberculosis 08-0781 by resazurin microtiter assay; type: functional; outline: as §1
[7] = system: Mycobacterium tuberculosis; test: Antimycobacterial activity against Mycobacterium tuberculosis 08-0762 assessed as microbial susceptibility by agar proportion method; type: functional, organism-based; outline: as §2
[8] = system: Mycobacterium tuberculosis; test: Antimycobacterial activity against Mycobacterium tuberculosis 08-0764 assessed as microbial susceptibility by agar proportion method; type: functional, organism-based; outline: as §2
[9] = system: Mycobacterium tuberculosis; test: Antimycobacterial activity against Mycobacterium tuberculosis 08-0789 by resazurin microtiter assay; type: functional; outline: as §1
[10] = system: Mycobacterium tuberculosis; test: Antimycobacterial activity against Mycobacterium tuberculosis 08-0782 assessed as microbial susceptibility by agar proportion method; type: functional, organism-based; outline: as §2
[11] = system: Mycobacterium tuberculosis; test: Antimycobacterial activity against Mycobacterium tuberculosis 08-0762 by resazurin microtiter assay; type: functional; outline: as §1
[12] = system: Mycobacterium tuberculosis; test: Antimycobacterial activity against Mycobacterium tuberculosis 08-0789 assessed as microbial susceptibility by agar proportion method; type: functional, organism-based; outline: as §2

Row | SMILES | MIC [1] | Activity [2] | MIC [3] | MIC [4] | Activity [5] | MIC [6] | Activity [7] | Activity [8] | MIC [9] | Activity [10] | MIC [11] | Activity [12]
1 | COc1c(N2CCNC(C)C2)c(F)cc2c(=O)c(C(=O)O)cn(C3CC3)c12 (stereo unspecified) [GATIFLOXACIN] | 0.125 µg/mL (≈ 0.333 µM) | Active | ≤ 0.062 µg/mL | ≤ 0.062 µg/mL | Active | ≤ 0.062 µg/mL | Active | Active | ≤ 0.062 µg/mL | Active | ≤ 0.062 µg/mL | Active
2 | COc1c(N2C[C@@H]3CCCN[C@@H]3C2)c(F)cc2c(=O)c(C(=O)O)cn(C3CC3)c12 [MOXIFLOXACIN] | ≤ 0.125 µg/mL | Active | ≤ 0.125 µg/mL | ≤ 0.125 µg/mL | Active | ≤ 0.125 µg/mL | Active | Active | ≤ 0.125 µg/mL | Active | ≤ 0.125 µg/mL | Active
3 | CC1COc2c(N3CCN(C)CC3)c(F)cc3c(=O)c(C(=O)O)cn1c23 (stereo unspecified) [OFLOXACIN] | 0.5 µg/mL (≈ 1.38 µM) | Active | 0.5 µg/mL (≈ 1.38 µM) | ≤ 0.25 µg/mL | Active | ≤ 0.25 µg/mL | Active | Active | 0.5 µg/mL (≈ 1.38 µM) | Active | 0.5 µg/mL (≈ 1.38 µM) | Active
